Bioassay records: PubChem, several laboratories
NALP1 yeast inh: NALP1 inflammasome inhibitors in reconstituted yeast, colorimetric, S. cerevisiae, triplicate retest; S. cerevisiae NALP1/ASC/caspase-1 growth, X-gal OD620, 72 h; inhibition, % at 10 µM; 280,000 tested, 0.61% active; in the data active = inhibition mostly above about 24%, no sharp cut-off; inactive = mostly below about 32%
NLRP3 yeast inh: NALP3 inflammasome inhibitors in reconstituted yeast, primary screen, luminescence, uHTS; inhibition, % at 10 µM; 330,000 tested, 0.39% active; AID 2825, 2010; Yeast reconstituted NLRP3/ASC/caspase-1, beta-gal luminescence, 24 h;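 active = inhibition of 50% or more; inactive = inhibition below 50%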;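 also: plate controls were induced DMSO wells for no effect and uninduced yeast grown without galactose for full effect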
Pemphigus Ab inh: inhibitors of pemphigus antibody binding to DSG3, primary screen, biochemical, bead-based, flow cytometry, scFv-GFP. DSG3-coupled beads, scFv-anti-DSG3-GFP binding; active compounds read low. binding (percent of control), % at 10 µM. 310,000 tested, 0.48% active. AID 588358, 2011;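 active = binding more than 3 SD below its plate's average and above zero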;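 also: hits lower antibody fragment binding to DSG3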
Target sequence (P32926 whole entry, looked up, the tested form may be a part): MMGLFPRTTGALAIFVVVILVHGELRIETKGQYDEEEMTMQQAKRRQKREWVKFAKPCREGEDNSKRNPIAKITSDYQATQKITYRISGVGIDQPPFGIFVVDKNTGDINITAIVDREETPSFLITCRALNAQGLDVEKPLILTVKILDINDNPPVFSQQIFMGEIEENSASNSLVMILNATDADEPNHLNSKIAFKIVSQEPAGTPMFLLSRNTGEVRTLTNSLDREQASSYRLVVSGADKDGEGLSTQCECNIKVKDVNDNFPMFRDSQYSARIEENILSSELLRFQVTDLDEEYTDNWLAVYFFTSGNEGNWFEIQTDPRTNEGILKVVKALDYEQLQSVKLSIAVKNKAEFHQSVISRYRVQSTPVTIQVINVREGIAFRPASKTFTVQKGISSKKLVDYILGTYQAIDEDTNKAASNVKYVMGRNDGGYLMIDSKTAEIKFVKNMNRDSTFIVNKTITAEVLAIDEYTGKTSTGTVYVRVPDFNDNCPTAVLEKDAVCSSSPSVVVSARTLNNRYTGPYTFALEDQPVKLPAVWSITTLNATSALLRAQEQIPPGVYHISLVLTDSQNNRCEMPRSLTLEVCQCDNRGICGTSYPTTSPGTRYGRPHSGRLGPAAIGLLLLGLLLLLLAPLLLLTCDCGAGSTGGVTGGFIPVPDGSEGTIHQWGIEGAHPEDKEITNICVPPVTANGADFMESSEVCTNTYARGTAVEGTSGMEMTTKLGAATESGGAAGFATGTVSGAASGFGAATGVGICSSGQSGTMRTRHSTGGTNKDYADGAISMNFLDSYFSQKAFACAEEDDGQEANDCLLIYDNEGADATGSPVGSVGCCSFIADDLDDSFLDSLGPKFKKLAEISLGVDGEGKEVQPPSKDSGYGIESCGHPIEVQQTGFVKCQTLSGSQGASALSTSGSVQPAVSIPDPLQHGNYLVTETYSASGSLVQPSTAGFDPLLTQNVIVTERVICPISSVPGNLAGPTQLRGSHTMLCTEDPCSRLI
Arr AP2 block: inhibitors of beta-arrestin/AP2 binding, primary screen, biochemical, GPCR trafficking, flow cytometry; beta-arrestin 1 C-terminal peptide binding to AP2 beta2-adaptin appendage (human); FITC-arrestin peptide / GST-AP2 beads; AP2 beta2 appendage carries R879A mutation; inhibition, % at 10 µM; 340,000 tested, 0.31% active; AID 504490, 2011;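 active = inhibition above a set limit, near 3 SD of compounds lacking own fluorescence, cut at about 54% in these data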;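 also: plate controls were DMSO wells for no effect and 5 µM unlabelled arrestin peptide for full effect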
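Material – AP2 appendage R879A on GSH beads · Buffer or medium – PBS with 0.05% Tween 20 and 0.1% BSA · Probe or stimulus – fluorescein-tagged arrestin peptide at 50 nM final · Incubation – compound with beads 12 min RT, then probe 1 h RT · Detection – high-throughput flow cytometry of beads, ex 488, em 535 nm · Evaluation – percent response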
ALR H2O2 inh: inhibitors of human ALR sulfhydryl oxidase, primary screen, biochemical, H2O2 detection, HRP-luminol luminescence, single point; inhibition, % (concentration not given with the values); purified ALR, DTT oxidation; AID 485317, 2010; FAD-linked sulfhydryl oxidase ALR (Homo sapiens), P55789; 290,000 tested, 3.8% active;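 active = mean replicate inhibition above about 79%, with every replicate also reaching it, limit read from the data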
PolyA inh: polyadenylation inhibitors in yeast reporter cells, primary screen, luminescence, S. cerevisiae; 300,000 tested, 0.02% active; activity score, % at 12 µM; S. cerevisiae SKY197-pL101 polyadenylation reporter, beta-gal luminescence; efflux-impaired pdr1/pdr3 knockout yeast; score 100 = 6 SD above DMSO;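 active = lowest replicate activity score at least 50, where 100 means six control SD above control mean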;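 also: yeast exposed to compound for 9 h at 30 °C; higher score means more reporter readthrough which indicates perturbed polyadenylation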
Numbers without * were called inactive; ? = inconclusive; · = no result shown. This is a sample that favours compounds with a hit; in the whole collection about 4.6% have one here.

SMILES	NALP1 yeast inh	NLRP3 yeast inh	Pemphigus Ab inh	Arr AP2 block	ALR H2O2 inh	PolyA inh
COc1cc(NC(=O)COC(=O)Cc2ccsc2)cc(OC)c1	·	10	·	31	·	·
Cc1sc2nc(CSCC(=O)NC3(C#N)CCCCC3)[nH]c(=O)c2c1C	·	13	95	-7	95*	·
COc1cc(/C=N\NC(=O)c2ccc(-c3ccccc3)cc2)cc(OC)c1O	11	7	·	-5	96*	3
Cc1cc(NS(=O)(=O)c2ccc(NC(=O)c3oc4ccccc4c3C)cc2)no1	1	13	101	0	98*	15
COc1ccc(/C=N/N=C2\CC3CCC2(C)C3(C)C)cc1O (stereo unspecified)	45	8	99	10	66	-14
CCN(C(=O)CSc1nnc(-c2ccc3c(c2)OCO3)o1)C1CCS(=O)(=O)C1 (stereo unspecified)	·	1	95	3	·	·
Cc1cc(O)cc(O)c1/C=N/NC(=O)c1ccc2c(c1)OCCO2	·	·	95	·	·	·
CCc1ccccc1NC(=O)/C(=C/c1ccco1)c1ccccc1	23	12	103	9	5	-29
COc1cc(/C=C/C(=O)O)cc(S(=O)(=O)Nc2ccc3c(c2)OCO3)c1OC	4	13	119	-9	-78	0
Cc1ccsc1-c1n[nH]c(=S)n1CC(C)C	25	12	103	25	94*	-16
Cc1cc(C(=O)Nc2ccncc2)c(C)o1	·	·	119	-7	·	·
Cc1ccc2c(c1)c(/C=C/c1cc[n+](C)cc1)c(C)n2C	7	26	517	-43	85*	-8
Cc1cc(C(=O)N/N=C/c2cccc([N+](=O)[O-])c2)c(C)o1	-3	13	101	6	?	15
Cc1ccc(N2NC(=O)/C(=C/c3ccc(-c4ccc(Cl)c(C(=O)O)c4)o3)C2=O)cc1C	10	7	99	6	-1	25
Cc1cccc(NC(=O)COc2cccc3c2CCN(C)C3=O)c1C	21	-1	110	-4	-8	0
CC(OC(=O)CC1Sc2ccccc2NC1=O)C(=O)N(C)Cc1ccccc1 (stereo unspecified)	·	·	53	-4	·	·
Cc1cc(C)c(C(=O)CSc2nnc(C)c(=O)[nH]2)cc1C	-2	18	102	22	95*	26
N#Cc1ccccc1COc1cccc2c1CCCC2O (stereo unspecified)	27	31	108	-6	-14	4
COC(=O)c1sc(-c2ccc(Cl)cc2)cc1NC(=O)c1ccccc1C(=O)O	·	18	·	34	97*	-5
O=C(COC(=O)C12CC3CC(CC(O)(C3)C1)C2)Nc1ccc(Cl)c(S(=O)(=O)N2CCOCC2)c1	·	17	105	-2	-8	·
Cc1ccc(-c2nc(NCCN(C)C)c3ccccc3n2)cc1	11	11	106	-1	6	0
COc1cccc(/C=N/NC(=O)CC2C(=O)NN=C2C)c1O (stereo unspecified)	-11	-1	94	-3	97*	-3
COc1ccccc1NC(=O)CSC1=NC(=O)C(Cc2ccccc2)C(=O)N1 (stereo unspecified)	-2	3	·	-15	99*	3
Cc1cccc(NC(=O)CSc2nc(-c3ccccc3)c(C#N)c(=O)[nH]2)c1C	-17	14	107	17	91*	4
O=C(CC(NCCc1ccccc1)C(=O)O)Nc1ccc(O)cc1 (stereo unspecified)	9	1	·	·	91*	22
SMILES	NALP1 yeast inh	NLRP3 yeast inh	Pemphigus Ab inh	Arr AP2 block	ALR H2O2 inh	PolyA inh
CC(=O)c1cc(F)c(N2CCCC2)cc1C	33	45	·	-4	-6	-21
O=C(Cc1ccccc1)NNC(=S)NC(=O)c1cccs1	-4	22	110	-47	97*	-38
COc1ccc(OCc2ccc(/C=N\NC(=O)c3sccc3C)o2)cc1	-1	14	100	-8	-8	·
CC1(C)OC(=O)C(=NNc2ccc(O)cc2)C(=O)O1	19	13	102	-7	99*	·
COC(=O)c1sccc1NC(=O)c1ccc(C(C)C)cc1	23	31	124	42	13	0
CC(C)(C)OC(=O)N1CCc2onc(-c3ccc(Cl)cc3)c2C1=O	·	·	100	·	·	·
